This is an account of results in ChEMBL document CHEMBL1140177 (J Med Chem, 2008).

Data set [1] deals with Human immunodeficiency virus type 1 reverse transcriptase (Human immunodeficiency virus 1, UniProt Q72547, K103N). Description: Inhibition of HIV1 RT polymerase K103N mutant by SPA.
For data set [2], the system named is Human immunodeficiency virus 1. Kind of data set: Antiviral activity against HIV1 with reverse transcriptase K103N/P225H mutant in presence of 40% normal human serum. In kind it is functional, organism-based.
Data set [3] deals with Human immunodeficiency virus 1. Kind of data set: Antiviral activity against HIV1 with reverse transcriptase Y188L mutant in presence of 40% normal human serum. In kind it is functional, organism-based.
A short description of data set [4]: Half life in Beagle dog at 2 mg/kg, po and 0.25 mg/kg, iv. The format is ADME, organism-based, Canis lupus familiaris. The following applies: in vivo. Summed up:
(§1)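 Two beagle dogs, averaged. Oral dose 2 mpk in Imwitor/Tween; intravenous dose 0.25 mpk in DMSO.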

Data set [5] concerns Human immunodeficiency virus 1. Kind of data set: Antiviral activity against wild type HIV1 infected in human MT4 cells after 72 hrs in presence of 10% fetal bovine serum. The format is functional. The following applies: Human immunodeficiency virus 1, MT4, 72 h; read-out: CIC95. Summed up:
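MT-4 human T-lymphoid cells in RPMI 1640 with 10% FBS. CIC95 is the concentration that inhibits viral spread by >95%. Values are either geometric means of two determinations or given with standard deviations for n > 3 or n > 50.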

A short description of data set [6]: Solubility at pH 2. In kind it is physicochemical. The conditions noted are these: buffer.
Data set [7] in a line: Clearance in rhesus monkey at 10 mg/kg, po and 1 mg/kg, iv. In kind it is ADME, organism-based, Macaca mulatta. The following applies: in vivo. The method, boiled down:
(§2)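 Two rhesus macaques, averaged. Oral dose 10 mpk in Imwitor/Tween; intravenous dose 1 mpk in DMSO.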

Data set [8] in a line: AUC in Sprague-Dawley rat at 10 mg/kg, po. The format is ADME, organism-based. Details: dose 10 mg/kg, route oral. The conditions noted are these: plasma.
Data set [9] can be described thus: Oral bioavailability in Beagle dog at 2 mg/kg. The conditions noted are these: in vivo. The format is ADME, organism-based, Canis lupus familiaris. The method, boiled down: as §1
The nature of data set [10]: Volume of distribution in rhesus monkey at 10 mg/kg, po and 1 mg/kg, iv. In kind it is ADME, organism-based, Macaca mulatta. The conditions noted are these: in vivo. Summed up: as §2
Data set [11] deals with Human immunodeficiency virus type 1 reverse transcriptase (Human immunodeficiency virus 1, UniProt Q72547). Description: Inhibition of wild type HIV1 RT polymerase by SPA.
The test system of data set [12] is Human immunodeficiency virus 1. Description: Antiviral activity against wild type HIV1 in presence of 40% normal human serum. The format is functional, organism-based. The method, boiled down:
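Monogram Bioscience PhenoScreen cell-culture assay run with 40% NHS. […] Value is the geometric mean of n = 2.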

A short description of data set [13]: AUC in rhesus monkey at 10 mg/kg, po. The format is ADME, organism-based, Macaca mulatta. Details: dose 10 mg/kg, route oral. The following applies: plasma.
Data set [14] can be described thus: AUC in Beagle dog at 2 mg/kg, po. The conditions noted are these: plasma. In kind it is ADME, organism-based, Canis lupus familiaris. Details: dose 2 mg/kg, route oral. Summed up: as §1
For data set [15], the system named is Human immunodeficiency virus 1. Description: Antiviral activity against HIV1 with reverse transcriptase K101E/G190A mutant in presence of 40% normal human serum. In kind it is functional, organism-based.
Data set [16] can be described thus: Clearance in Beagle dog at 2 mg/kg, po and 0.25 mg/kg, iv. In kind it is ADME, organism-based, Canis lupus familiaris. The following applies: in vivo. Summed up:
as §1

Data set [17] relates to Human immunodeficiency virus 1. Kind of data set: Antiviral activity against HIV1 with reverse transcriptase K103N/V179E mutant in presence of 40% normal human serum. In kind it is functional, organism-based.
Data set [18] in a line: Solubility at pH 7. The format is physicochemical. The conditions noted are these: buffer.
Data set [19] concerns Human immunodeficiency virus 1. Kind of data set: Antiviral activity against HIV1 with reverse transcriptase Y181C/G190A mutant in presence of 40% normal human serum. In kind it is functional, organism-based.
Data set [20] is described as follows: Clearance in Sprague-Dawley rat at 10 mg/kg, po and 2 mg/kg, iv. The format is ADME, organism-based. The conditions noted are these: in vivo.
Data set [21] has as its system Human immunodeficiency virus 1. Description: Antiviral activity against HIV1 with reverse transcriptase K103N/G190A mutant in presence of 40% normal human serum. The format is functional, organism-based.
The subject of data set [22] is Human immunodeficiency virus 1. Kind of data set: Antiviral activity against HIV1 with reverse transcriptase L100I mutant in presence of 40% normal human serum. The format is functional, organism-based.
The test system of data set [23] is Human immunodeficiency virus 1. Kind of data set: Antiviral activity against HIV1 with reverse transcriptase G190A mutant in presence of 40% normal human serum. In kind it is functional, organism-based.
For data set [24], the system named is Human immunodeficiency virus 1. Description: Antiviral activity against HIV1 with reverse transcriptase Y181C mutant infected in human MT4 cells after 72 hrs in presence of 10% fetal bovine serum. The format is functional. The following applies: Human immunodeficiency virus 1, MT4, 72 h; read-out: CIC95. Summed up: (§3)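 Mutant HIV-1 spread was assayed in MT-4 human T-lymphoid cells kept in RPMI 1640 with 10% FBS. CIC95 is the concentration that inhibits viral spread by >95%. Values are geometric means of two determinations, or mean with standard deviation where n > 3. Cytotoxicity was checked up to an assay limit of 8.3 µM.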

Data set [25] concerns the target Human immunodeficiency virus type 1 reverse transcriptase (Human immunodeficiency virus 1, UniProt Q72547, Y181C). Description: Inhibition of HIV1 RT polymerase Y181C mutant by SPA.
Data set [26] can be described thus: Oral bioavailability in rhesus monkey at 10 mg/kg. In kind it is ADME, organism-based, Macaca mulatta. The following applies: in vivo.
The nature of data set [27]: Half life in rhesus monkey at 10 mg/kg, po and 1 mg/kg, iv. The format is ADME, organism-based, Macaca mulatta. The following applies: in vivo. The method, boiled down: as §2
A short description of data set [28]: Volume of distribution in Sprague-Dawley rat at 10 mg/kg, po and 2 mg/kg, iv. The format is ADME, organism-based. The conditions noted are these: in vivo.
For data set [29], the system named is Human immunodeficiency virus 1. Kind of data set: Antiviral activity against HIV1 with reverse transcriptase K103N/Y181C mutant in presence of 40% normal human serum. In kind it is functional, organism-based.
Data set [30] can be described thus: Volume of distribution in Beagle dog at 2 mg/kg, po and 0.25 mg/kg, iv. The conditions noted are these: in vivo. In kind it is ADME, organism-based, Canis lupus familiaris. Summed up: as §1
In data set [31] the test system is Human immunodeficiency virus 1. Kind of data set: Antiviral activity against HIV1 with reverse transcriptase Y181C mutant in presence of 40% normal human serum. The format is functional, organism-based.
Data set [32] has as its system Human immunodeficiency virus 1. Description: Antiviral activity against wild type HIV1 infected in human MT4 cells after 72 hrs in presence of 50% normal human serum. In kind it is functional. The conditions noted are these: Human immunodeficiency virus 1, MT4, 72 h; read-out: CIC95. Summed up: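 MT-4 human T-lymphoid cells in RPMI 1640 with 50% NHS. CIC95 is the concentration that inhibits viral spread by >95%. Values are either geometric means of two determinations or given with standard deviations for n > 3 or n > 50.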

Data set [33] has as its system Human immunodeficiency virus 1. Description: Antiviral activity against HIV1 with reverse transcriptase G190S mutant in presence of 40% normal human serum. In kind it is functional, organism-based.
The nature of data set [34]: Half life in Sprague-Dawley rat at 10 mg/kg, po and 2 mg/kg, iv. The format is ADME, organism-based. The following applies: in vivo.
Data set [35] can be described thus: Oral bioavailability in Sprague-Dawley rat at 10 mg/kg. In kind it is ADME, organism-based. The following applies: in vivo.
The subject of data set [36] is Human immunodeficiency virus 1. Kind of data set: Antiviral activity against HIV1 with reverse transcriptase K103N mutant infected in human MT4 cells after 72 hrs in presence of 10% fetal bovine serum. In kind it is functional. The conditions noted are these: Human immunodeficiency virus 1, MT4, 72 h; read-out: CIC95. The method, boiled down:
as §3

Data set [37] has as its system Human immunodeficiency virus 1. Description: Antiviral activity against HIV1 with reverse transcriptase K103N mutant in presence of 40% normal human serum. In kind it is functional, organism-based.

In brackets after ≈: the same amount, converted by molar mass.

Regarding `N#Cc1cc(Cl)cc(Oc2cc(OCc3n[nH]c4ncccc34)ccc2Cl)c1`, the 50% inhibitory concentration (IC50) in data set [1] stood at 0.0005 µM; in [2], 0.0048 µM; in [3] it was 0.9 µM; in [11], 0.0004 µM; in [12], 0.0015 µM; in data set [15] it was 0.0048 µM. Besides, the IC50 in [17] amounted to 0.006 µM; in [19], 0.0171 µM; in data set [21], 0.004 µM; in data set [22], 0.0011 µM; in [23], 0.0018 µM; in data set [25] it was 0.0002 µM. The IC50 stood at 0.0341 µM in data set [29], 0.0041 µM in [31], 0.0068 µM in [33] and 0.0025 µM in [37]. Further, the half-life was 11.8 h in data set [4], 8.2 h in data set [27] and 4.1 h in data set [34]. The IC95 was found to be 0.0103 µM in data set [5], 0.022 µM in data set [24], 0.034 µM in data set [32] and 0.0146 µM in data set [36]. Also, the solubility in data set [6] is less than 0.1 µg/mL; in data set [18] it was 0.1 µg/mL (≈ 0.243 µM). Moreover, the clearance in [7] came to 19 mL/min/kg; in [16] it was 8.9 mL/min/kg; in [20], 28 mL/min/kg. In addition, the AUC amounted to 9.5 µM·h in data set [8], 0.3 µM·h in data set [13] and 1.6 µM·h in data set [14]. The bioavailability in [9] turned out to be 17%; in data set [26] it was 3%; in [35], 58%. The Vd in [10] came to 4.4 L/kg; in data set [28], 5.3 L/kg; in data set [30], 2.6 L/kg.
Regarding `N#Cc1cc(Cl)cc(Oc2cc(OCc3n[nH]c4cccnc34)ccc2Cl)c1`, the 50% inhibitory concentration (IC50) turned out to be 0.04 µM in data set [1], 0.0036 µM in data set [11] and 0.74 µM in data set [25]. Moreover, the IC95 in [5] worked out at 0.307 µM; in data set [32], 0.922 µM; in [36], 2.77 µM.
Consider `N#Cc1cc(Cl)cc(Oc2cc(OCc3n[nH]c4cnccc34)ccc2Cl)c1`, for which the IC50 in data set [1] was 0.0013 µM; in data set [11], 0.0008 µM; in [25], 0.0039 µM. Moreover, the IC95 turned out to be 0.0108 µM in data set [5], 0.031 µM in [24], 0.034 µM in [32] and 0.0342 µM in [36].
For `O=C1Nc2ccc(Cl)cc2[C@@](C#CC2CC2)(C(F)(F)F)O1` [EFAVIRENZ], the IC95 in data set [5] came to 0.0046 µM; in data set [24], 0.087 µM; in data set [32], 0.042 µM; in [36], 0.245 µM.

The IC50 is the concentration that inhibits the measured activity by half. A word on the half-life: it is the time needed for the level to fall by half in the phase considered. One may read the solubility as how much of the substance goes into solution per volume. Usually AUC stands for concentration integrated over time. A word on the bioavailability: it is the share of a dose that reaches the circulation, judged against a reference dose that is usually intravenous.
